Results published in ChEMBL document CHEMBL3091338, “Secoemestrin D, a cytotoxic epitetrathiodioxopiperizine, and emericellenes A-E, five sesterterpenoids from Emericella sp. AST0036, a fungal endophyte of Astragalus lentiginosus1” (J Nat Prod, 2013).
Activity calls are given as the source filed them. The rule behind the calls is not given here.

Legend:
CHP100 = assay: Cytotoxicity against human CHP100 cells up to 5 uM after 72 hrs by Alamar Blue assay; format: functional, cell-based
Method in brief: (§1)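 In vitro cytotoxicity was read by the colorimetric resazurin (AlamarBlue) assay of cell viability. The panel covered human non-small cell lung NCI-H460, CNS glioma SF-268, breast MCF-7, metastatic breast adenocarcinoma MDA-MB-231, metastatic prostate adenocarcinoma PC-3M and neuroblastoma CHP-100 cancer lines, plus normal human lung fibroblast WI-38 cells.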

[1] = Cytotoxicity against human WI38 cells up to 5 uM after 72 hrs by Alamar Blue assay; format: cell-based; details: wi-38, 72 h; method in brief: as §1
MDA-MB-231 [2] = assay: Cytotoxicity against human MDA-MB-231 cells up to 5 uM after 72 hrs by Alamar Blue assay; format: functional, cell-based; method in brief: as §1
PC-3M = assay: Cytotoxicity against human PC3M cells up to 5 uM after 72 hrs by Alamar Blue assay; format: functional, cell-based; method in brief: as §1
MCF7 [3] = assay: Cytotoxicity against human MCF7 cells up to 5 uM after 72 hrs by Alamar Blue assay; format: functional, cell-based; method in brief: as §1
SF-268 [4] = assay: Cytotoxicity against human SF268 cells up to 5 uM after 72 hrs by Alamar Blue assay; format: functional, cell-based; method in brief: as §1
NCI-H460 [5] = assay: Cytotoxicity against human NCI-H460 cells up to 5 uM after 72 hrs by Alamar Blue assay; format: functional, cell-based; method in brief: as §1
[6] = Cytotoxicity against human PC3M cells after 72 hrs by Alamar Blue assay; format: functional, cell-based, PC-3M
Method in brief: (§2)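 Resazurin-based colorimetric cell viability read-out on human cancer cells (MCF-7 breast; PC-3M metastatic prostate adenocarcinoma), run in vitro in a panel that also included normal human lung fibroblast WI-38 cells.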

SF-268 [7] = assay: Cytotoxicity against human SF268 cells after 72 hrs by Alamar Blue assay; format: functional, cell-based; method in brief: as §1
MCF7 [8] = assay: Cytotoxicity against human MCF7 cells after 72 hrs by Alamar Blue assay; format: functional, cell-based; method in brief: as §2
MDA-MB-231 [9] = assay: Cytotoxicity against human MDA-MB-231 cells after 72 hrs by Alamar Blue assay; format: functional, cell-based; method in brief: as §1
NCI-H460 [10] = assay: Cytotoxicity against human NCI-H460 cells after 72 hrs by Alamar Blue assay; format: functional, cell-based; method in brief: as §1
[11] = Cytotoxicity against human CHP100 cells after 72 hrs by Alamar Blue assay; format: functional, cell-based; details: CHP100, 72 h; method in brief: as §1
[12] = Cytotoxicity against human WI38 cells after 72 hrs by Alamar Blue assay; format: cell-based; details: WI-38, 72 h; method in brief: as §1

| Structure (SMILES) | Activity (CHP100) | Activity [1] | Activity (MDA-MB-231 [2]) | Activity (PC-3M) | Activity (MCF7 [3]) | Activity (SF-268 [4]) | Activity (NCI-H460 [5]) | also measured |
| --- | --- | --- | --- | --- | --- | --- | --- | --- |
| CC(C)=CCC[C@@]1(C(=O)O)[C@@H]2CC=C(CO)[C@@H]1CC/C(C)=C/CC/C(C)=C/C2 | inactive | Non-toxic | inactive | inactive | inactive | inactive | inactive |  |
| COc1cc2c(c3oc4cccc(O)c4c(=O)c13)[C@@H]1C=CO[C@@H]1O2 [STERIGMATOCYSTIN] |  |  |  |  |  |  |  | IC50 ([6]; pc-3m): 3230 nM; IC50 (SF-268 [7]; sf-268): 2960 nM; IC50 (MCF7 [8]; mcf7): 3630 nM; IC50 (MDA-MB-231 [9]; mda-mb-231): 2750 nM; IC50 (NCI-H460 [10]; nci-h460): 3410 nM |
| CC(C)=CCC[C@@]1(C(=O)O)[C@H]2C/C=C(\C)CC/C=C(\C)CC[C@H]1[C@@]1(CC2)CO1 | inactive | Non-toxic | inactive | inactive | inactive | inactive | inactive |  |
| COc1ccc(C(=O)O[C@H]2C=COC=C3C[C@]45SSSS[C@](Cc6ccc(O)cc6)(C(=O)N4[C@@H]32)N(C)C5=O)cc1O |  |  |  |  |  |  |  | IC50 ([6]; Homo sapiens, PC-3M, 72 h): 170 nM; IC50 [11]: 100 nM; IC50 (SF-268 [7]; Homo sapiens, SF-268, 72 h): 60 nM; IC50 (MCF7 [8]; Homo sapiens, MCF7, 72 h): 140 nM; IC50 (MDA-MB-231 [9]; Homo sapiens, MDA-MB-231, 72 h): 60 nM; IC50 [12]: 240 nM; IC50 (NCI-H460 [10]; Homo sapiens, NCI-H460, 72 h): 150 nM |
| CC(C)=CCC[C@@]1(C=O)[C@H]2C/C=C(\C)CC/C=C(\C)CC[C@H]1[C@@]1(CC2)CO1 | inactive | Non-toxic | inactive | inactive | inactive | inactive | inactive |  |
| C=C(C)[C@H]1COc2c(C)cc3oc4ccc(CC=C(C)C)c(O)c4c(=O)c3c2[C@H]1O (relative stereo) | inactive | Non-toxic | inactive | inactive | inactive | inactive | inactive |  |
| CC(C)=CCC[C@@]1(C(=O)O)[C@H]2C/C=C(\C)CC/C=C(\C)CC[C@H]1[C@H](C=O)CC2 | inactive | Non-toxic | inactive | inactive | inactive | inactive | inactive |  |
| CC(C)=CCc1ccc2c(c1O)C(=O)c1c(O)cc(C)c3c1C(O2)C(C(C)(C)O)CO3 (stereo unspecified) | inactive | Non-toxic | inactive | inactive | inactive | inactive | inactive |  |
| CC(C)=CCC[C@@]1(C(=O)O)[C@H]2C/C=C(\C)CC/C=C(\C)CC[C@H]1[C@@H](C=O)CC2 | inactive | Non-toxic | inactive | inactive | inactive | inactive | inactive |  |
| COc1cccc2c1C(=O)c1c(O)c3c(c(O)c1C2=O)C[C@@](O)(C(=O)CO)C[C@@H]3O[C@H]1C[C@H](N)[C@H](O)[C@H](C)O1 [DOXORUBICIN] |  |  |  |  |  |  |  | IC50 ([6]; Homo sapiens, PC-3M, 72 h): 270 nM; IC50 [11]: 790 nM; IC50 (SF-268 [7]; Homo sapiens, SF-268, 72 h): 310 nM; IC50 (MDA-MB-231 [9]; Homo sapiens, MDA-MB-231, 72 h): 680 nM; IC50 (NCI-H460 [10]; Homo sapiens, NCI-H460, 72 h): 50 nM |
